In assay [1] the target is T1, Alpha-1D adrenergic receptor (Homo sapiens, UniProt P25100).
T1 sequence (P25100 whole entry): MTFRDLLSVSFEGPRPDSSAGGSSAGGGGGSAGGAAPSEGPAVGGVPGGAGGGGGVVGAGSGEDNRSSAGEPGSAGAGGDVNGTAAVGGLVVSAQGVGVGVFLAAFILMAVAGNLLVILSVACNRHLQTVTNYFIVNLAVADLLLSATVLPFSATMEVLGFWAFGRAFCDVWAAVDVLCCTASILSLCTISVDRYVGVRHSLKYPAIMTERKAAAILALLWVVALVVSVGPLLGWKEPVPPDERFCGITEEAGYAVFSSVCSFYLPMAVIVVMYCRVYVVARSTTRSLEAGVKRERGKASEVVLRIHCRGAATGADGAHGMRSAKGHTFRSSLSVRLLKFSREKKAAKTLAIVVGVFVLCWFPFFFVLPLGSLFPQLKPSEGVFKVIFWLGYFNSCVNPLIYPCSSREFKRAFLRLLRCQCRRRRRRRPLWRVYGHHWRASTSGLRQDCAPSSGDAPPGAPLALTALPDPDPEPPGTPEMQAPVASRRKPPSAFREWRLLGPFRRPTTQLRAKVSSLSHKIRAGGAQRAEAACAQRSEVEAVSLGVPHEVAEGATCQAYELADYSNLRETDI
The experiment in a line: Affinity constant on CHO cells expressing Human recombinant Alpha-1D adrenergic receptor. The format is cell-based.

The target in assay [2] is T2, Alpha-1A adrenergic receptor (Homo sapiens, UniProt P35348).
T2 sequence (P35348 whole entry): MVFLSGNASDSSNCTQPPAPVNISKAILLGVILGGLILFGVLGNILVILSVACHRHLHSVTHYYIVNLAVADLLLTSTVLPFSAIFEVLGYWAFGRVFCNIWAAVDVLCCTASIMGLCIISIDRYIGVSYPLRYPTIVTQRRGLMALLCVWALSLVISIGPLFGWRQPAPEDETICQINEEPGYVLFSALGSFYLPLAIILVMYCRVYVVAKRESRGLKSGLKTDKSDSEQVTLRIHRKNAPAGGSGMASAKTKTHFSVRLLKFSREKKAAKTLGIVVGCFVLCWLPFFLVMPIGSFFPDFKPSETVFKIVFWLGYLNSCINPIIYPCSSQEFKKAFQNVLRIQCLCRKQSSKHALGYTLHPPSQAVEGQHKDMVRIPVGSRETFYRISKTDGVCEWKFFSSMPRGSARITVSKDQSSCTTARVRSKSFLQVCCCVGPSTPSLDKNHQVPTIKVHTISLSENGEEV
Nature of the assay: Affinity constant on CHO cells expressing Human recombinant Alpha-1A adrenergic receptor. The format is cell-based.

Assay [3] deals with T3, Alpha-1A adrenergic receptor (Rattus norvegicus, UniProt P43140).
T3 sequence (P43140 whole entry): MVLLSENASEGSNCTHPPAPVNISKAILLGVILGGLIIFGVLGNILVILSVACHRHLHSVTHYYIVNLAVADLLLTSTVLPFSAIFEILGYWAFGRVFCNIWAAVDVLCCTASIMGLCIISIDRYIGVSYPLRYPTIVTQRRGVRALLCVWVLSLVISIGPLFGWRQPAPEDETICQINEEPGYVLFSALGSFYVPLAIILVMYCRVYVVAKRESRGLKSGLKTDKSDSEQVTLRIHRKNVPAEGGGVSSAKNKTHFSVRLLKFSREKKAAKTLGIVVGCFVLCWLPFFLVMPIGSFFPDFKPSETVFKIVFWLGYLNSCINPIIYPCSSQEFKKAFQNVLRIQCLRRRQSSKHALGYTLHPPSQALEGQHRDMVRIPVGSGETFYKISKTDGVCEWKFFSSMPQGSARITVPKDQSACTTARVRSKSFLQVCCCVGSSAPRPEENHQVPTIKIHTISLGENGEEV
The experiment in a line: Antagonistic affinity tested against isolated Rat Prostatic Vas Deferens Alpha-1A adrenergic receptor. The settings on record: read-out: pA2 (converted). It is filed as functional, tissue-based.

The target in assay [4] is T4, Alpha-1D adrenergic receptor (Rattus norvegicus, UniProt P23944).
T4 sequence (P23944 whole entry): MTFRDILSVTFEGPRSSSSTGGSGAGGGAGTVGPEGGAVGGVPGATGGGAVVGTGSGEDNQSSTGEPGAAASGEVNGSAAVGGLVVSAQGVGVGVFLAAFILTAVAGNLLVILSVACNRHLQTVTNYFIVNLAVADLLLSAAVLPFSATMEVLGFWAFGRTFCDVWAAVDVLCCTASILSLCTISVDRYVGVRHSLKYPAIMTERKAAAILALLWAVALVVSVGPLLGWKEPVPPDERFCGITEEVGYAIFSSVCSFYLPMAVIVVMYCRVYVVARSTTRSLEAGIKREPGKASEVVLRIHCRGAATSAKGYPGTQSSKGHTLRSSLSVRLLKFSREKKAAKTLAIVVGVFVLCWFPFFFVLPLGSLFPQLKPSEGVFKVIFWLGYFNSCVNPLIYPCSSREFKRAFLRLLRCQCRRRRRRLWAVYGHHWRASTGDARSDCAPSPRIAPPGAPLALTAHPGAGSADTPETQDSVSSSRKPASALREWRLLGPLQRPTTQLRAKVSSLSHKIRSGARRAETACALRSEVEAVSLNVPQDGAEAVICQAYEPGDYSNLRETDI
The experiment in a line: Antagonistic affinity tested against isolated Rat Thoracic Aorta Alpha-1D adrenergic receptor. It is filed as functional, tissue-based. The conditions noted are these: read-out: pA2 (converted).

In assay [5] the target is T5, Alpha-1B adrenergic receptor (Rattus norvegicus, UniProt P15823).
T5 sequence (P15823 whole entry): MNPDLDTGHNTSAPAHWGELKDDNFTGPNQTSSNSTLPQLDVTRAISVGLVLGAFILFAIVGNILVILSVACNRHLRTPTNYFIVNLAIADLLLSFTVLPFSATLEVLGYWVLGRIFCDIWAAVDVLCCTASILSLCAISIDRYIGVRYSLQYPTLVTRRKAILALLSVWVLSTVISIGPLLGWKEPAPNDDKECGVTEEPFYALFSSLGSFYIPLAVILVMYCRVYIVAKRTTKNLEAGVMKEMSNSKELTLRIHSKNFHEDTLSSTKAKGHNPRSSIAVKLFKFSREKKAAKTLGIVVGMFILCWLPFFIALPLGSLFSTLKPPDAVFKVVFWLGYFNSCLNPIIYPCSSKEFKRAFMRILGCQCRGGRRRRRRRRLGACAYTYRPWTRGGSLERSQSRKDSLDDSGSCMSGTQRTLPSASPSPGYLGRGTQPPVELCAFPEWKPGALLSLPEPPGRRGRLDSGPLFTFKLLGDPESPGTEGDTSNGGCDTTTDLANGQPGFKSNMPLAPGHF
Nature of the assay: Antagonistic affinity tested against isolated Rat Spleen Alpha-1B adrenergic receptor. The settings on record: read-out: pA2 (converted). It is filed as functional. Summed up:
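Rat spleen strips, 1 g resting tension, in Krebs with 4.0 µM propranolol and 0.01 mM K2EDTA, equilibrated 2 h. Cumulative isometric (-)-phenylephrine curves at 30 min intervals; the second served as control.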

Assay [6] has as its target T6, Alpha-1B adrenergic receptor (Homo sapiens, UniProt P35368).
T6 sequence (P35368 whole entry): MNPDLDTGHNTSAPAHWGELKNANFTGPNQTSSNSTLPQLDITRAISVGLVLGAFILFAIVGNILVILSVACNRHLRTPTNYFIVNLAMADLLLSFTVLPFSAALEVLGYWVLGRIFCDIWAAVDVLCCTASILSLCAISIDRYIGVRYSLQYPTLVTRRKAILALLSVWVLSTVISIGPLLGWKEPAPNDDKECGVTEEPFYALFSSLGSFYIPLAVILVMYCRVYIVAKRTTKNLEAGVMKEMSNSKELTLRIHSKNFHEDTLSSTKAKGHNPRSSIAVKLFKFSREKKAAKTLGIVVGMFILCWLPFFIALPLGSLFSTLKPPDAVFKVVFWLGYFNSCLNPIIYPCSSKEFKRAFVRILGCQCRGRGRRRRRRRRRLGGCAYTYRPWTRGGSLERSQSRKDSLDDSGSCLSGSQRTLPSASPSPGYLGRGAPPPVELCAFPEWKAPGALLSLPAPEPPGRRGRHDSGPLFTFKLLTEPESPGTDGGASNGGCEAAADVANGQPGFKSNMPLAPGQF
Nature of the assay: Affinity constant on CHO cells expressing Human recombinant Alpha-1B adrenergic receptor. It is filed as cell-based.

For assay [7], the target named is T3, Alpha-1A adrenergic receptor. The experiment in a line: Antagonistic affinity tested against isolated Rat Prostate Alpha-1A adrenergic receptor. It is filed as functional. The conditions noted are these: read-out: pA2 (converted). Summed up:
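Prostate strips from male Wistar rats (275-300 g), 2 g tension in modified Krebs at 37 °C, 95% O2/5% CO2, pH 7.4, primed with 1.0 µM (-)-noradrenaline. After 90 min wash, a cumulative noradrenaline curve was run, then a second after 30 min antagonist equilibration. Single antagonist concentration in the range 0.01-1 µM; pKB by van Rossum.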

The target in assay [8] is T7, 5-hydroxytryptamine receptor 1A (Homo sapiens, UniProt P08908).
T7 sequence (P08908 whole entry): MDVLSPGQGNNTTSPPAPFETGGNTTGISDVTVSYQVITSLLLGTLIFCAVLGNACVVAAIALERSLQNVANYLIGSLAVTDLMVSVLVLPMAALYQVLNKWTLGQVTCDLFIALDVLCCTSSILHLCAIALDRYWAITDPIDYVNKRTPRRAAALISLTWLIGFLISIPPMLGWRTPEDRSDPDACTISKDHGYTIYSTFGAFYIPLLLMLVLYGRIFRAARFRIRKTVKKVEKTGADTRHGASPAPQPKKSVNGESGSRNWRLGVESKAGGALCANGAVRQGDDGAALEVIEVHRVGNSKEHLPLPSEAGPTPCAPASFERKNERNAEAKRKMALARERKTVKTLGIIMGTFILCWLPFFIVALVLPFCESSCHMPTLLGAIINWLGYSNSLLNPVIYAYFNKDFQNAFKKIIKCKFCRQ
Nature of the assay: Affinity constant on HeLa cells expressing Human recombinant 5-hydroxytryptamine receptor 1A.

`COc1cccc(OC)c1OCCNCC1CC(c2ccccc2)c2ccccc2S1` (stereo not drawn): the Ki – broadly, a dissociation constant, usually derived from enzyme kinetics or from competition with a known ligand – in assay [1] is 0.437 nM; in assay [2], 0.0891 nM; in assay [6], 1.15 nM; in assay [8], 15.1 nM. Further, the Kb in assay [3] was 6.17 nM; in assay [4], 17.4 nM; in assay [5] it was 155 nM; in assay [7] it was 4.9 nM.

As to `COc1cccc(OC)c1OCCNC[C@H]1C[C@H](c2ccccc2)c2ccccc2S1`, the Ki in assay [1] was 22.9 nM; in assay [2], 2.34 nM; in assay [6], 27.5 nM; in assay [8], 10.2 nM. Also, the Kb in assay [3] was 209 nM; in assay [4], 61.7 nM; in assay [5], 302 nM; in assay [7], 107 nM.

As to `COc1ccccc1N1CCN(CCN2C(=O)CC3(CCCC3)CC2=O)CC1` [BMY-7378], the Kb in assay [5] was 33.1 nM. In addition, the inhibitory constant (Ki) in assay [6] is 708 nM; in assay [8], 0.372 nM.

On to `COc1cccc(OC)c1OCCNCC1Cc2ccccc2C(c2ccccc2)C1` (stereo not drawn), for which the Ki was 17 nM in assay [1], 0.513 nM in assay [2], 12.3 nM in assay [6] and 6.31 nM in assay [8]. The Kb is 178 nM in assay [3], 91.2 nM in assay [4], 110 nM in assay [5] and 288 nM in assay [7].

`COc1cccc(OC)c1OCCNCC1COc2ccccc2O1` (stereo not drawn): the Kb is 0.309 nM in assay [3], 1.58 nM in assay [4] and 0.537 nM in assay [7].

In the case of `COc1cccc(OC)c1OCCNCCOc1ccccc1Cc1ccccc1`, the inhibition constant Ki in assay [1] was 3.63 nM; in assay [2], 0.398 nM; in assay [6] it was 2.82 nM; in assay [8], 10.7 nM. In addition, the Kb in assay [3] was 58.9 nM; in assay [4], 16.6 nM; in assay [5], 67.6 nM; in assay [7], 33.9 nM.

As for `COc1cccc(OC)c1OCCNCC1CC(c2ccccc2)c2ccccc2C1=O` (stereo not drawn), the Ki is 0.182 nM in assay [1], 0.251 nM in assay [2], 1.23 nM in assay [6] and 11 nM in assay [8]. Moreover, the Kb was 0.447 nM in assay [3], 2 nM in assay [4], 26.3 nM in assay [5] and 0.347 nM in assay [7].

As to `COc1cccc(OC)c1OCCNC[C@@H]1Oc2ccccc2O[C@H]1c1ccccc1`, the Kb was 5.75 nM in assay [3], 32.4 nM in assay [4], 2510 nM in assay [5] and 5.89 nM in assay [7].

For `COc1cccc(OC)c1OCCNC[C@@H]1C[C@H](c2ccccc2)c2ccccc2O1`, the inhibitory constant (Ki) in assay [1] was 0.0891 nM; in assay [2], 0.0501 nM; in assay [6] it was 0.0398 nM; in assay [8], 6.46 nM. The Kb is 1.32 nM in assay [3], 0.275 nM in assay [4], 28.8 nM in assay [5] and 1.12 nM in assay [7].

The values are drawn from ChEMBL document CHEMBL1135915, “Structure-activity relationships in 1,4-benzodioxan-related compounds. 7. Selectivity of 4-phenylchroman analogues for alpha(1)-adrenoreceptor subtypes” (J Med Chem, 2002).
